Values belong to the compound of their own block, whether it stands above or below them. Active and inactive are the calls of the source. No cut-off for these calls is given here.
How the values were obtained:
D-amino-acid oxidase [1] = target: T1, D-amino-acid oxidase (Homo sapiens, UniProt P14920); test: Inhibition of recombinant human DAAO expressed in HEK cells using D-serine as substrate assessed as formation of alpha-keto acid, ammonia, […] after 20 mins by horseradish peroxidase/o-phenylenediamine-based assay; set-up: species or system HEK293
Method in brief: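 Human DAAO from HEK cells: lysate in 50 mM Tris pH 8.5 with 100 µM FAD, sonicated, then ion-exchange purified with a 0–0.5 M NaCl gradient. […] Enzyme set to give 2.0 mOD/min uninhibited. Rate read as absorbance change at 411 nm. Mean ± SD of ≥4 experiments in most cases.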

[2] = Metabolic stability in mouse liver microsomes assessed as compound remaining at 5 uM after 60 mins by LC/MS/MS analysis in presence of UDPGA; type: ADME; conditions: 1 h
Method in brief: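 Glucuronidation in mouse liver microsomes (0.5 mg/mL): 50 mM Tris-HCl pH 7.5, 8 mM MgCl2, 25 µg/mL alamethicin, pre-incubated at 37 °C. Started with 2 mM UDPGA (final), in duplicate, for 60 min. Quenched with cold acetonitrile plus internal standard; LC/MS/MS read-out, with cofactor-free controls.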

[3] = Metabolic stability in mouse liver microsomes assessed as compound remaining at 5 uM after 60 mins by LC/MS/MS analysis in presence of NADPH; type: ADME; conditions: 1 h
Method in brief: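 Mouse liver microsomes (0.5 mg/mL) with 5 µM test compound in 100 mM potassium phosphate pH 7.4 plus NADPH regenerating system (1.3 mM NADPH). Reaction started with microsomes, run in duplicate for 60 min, quenched with cold acetonitrile containing internal standard. Parent quantified by LC/MS/MS; cofactor-free controls included.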

[4] = Cmax in CD1 mouse at 30 mg/kg, po; type: ADME, organism-based; set-up: dose 30 mg/kg, route oral; conditions: in vivo
Method in brief: (§1)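 Male CD1 mice, n = 3 per time point, dosed iv or po. About 1 mL blood taken by cardiac puncture into heparinized tubes, kept on wet ice, centrifuged 10 min at 800 g, 4 °C. Plasma stored at −80 °C; drug levels measured by HPLC–QTOF-MS.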

Salmonella typhimurium [5] = test: Mutagenicity in Salmonella typhimurium TA100 by Ames test in presence of S9 mixture; type: toxicity, organism-based; conditions: salmonella enterica subsp. enterica serovar typhimurium
[6] = target: T2, Glutamate NMDA receptor; GRIN1/GRIN2A (Homo sapiens) (UniProt Q05586+Q12879); test: Inhibition of NMDA receptor phencyclidine binding site (unknown origin) at 10 uM relative to control; type: protein-complex assay
Salmonella typhimurium [7] = test: Mutagenicity in Salmonella typhimurium TA100 by Ames test in absence of S9 mixture; type: toxicity, organism-based; conditions: salmonella enterica subsp. enterica serovar typhimurium
[8] = target: Voltage-gated inwardly rectifying potassium channel KCNH2 (Homo sapiens, UniProt Q12809); test: Inhibition of human ERG up to 25 uM
[9] = Volume of distribution in CD1 mouse at 30 mg/kg, iv; type: ADME, organism-based; conditions: in vivo; method in brief: as §1
Mus musculus [10] = test: Increase in plasma Cmax of D-serine in CD1 mouse at 30 mg/kg, po; type: ADME, organism-based; conditions: in vivo
MAO-A = target: T3, MAO-A (Homo sapiens, UniProt P21397); test: Inhibition of MAO-A (unknown origin) at 10 uM relative to control
T3 sequence (P21397 whole entry): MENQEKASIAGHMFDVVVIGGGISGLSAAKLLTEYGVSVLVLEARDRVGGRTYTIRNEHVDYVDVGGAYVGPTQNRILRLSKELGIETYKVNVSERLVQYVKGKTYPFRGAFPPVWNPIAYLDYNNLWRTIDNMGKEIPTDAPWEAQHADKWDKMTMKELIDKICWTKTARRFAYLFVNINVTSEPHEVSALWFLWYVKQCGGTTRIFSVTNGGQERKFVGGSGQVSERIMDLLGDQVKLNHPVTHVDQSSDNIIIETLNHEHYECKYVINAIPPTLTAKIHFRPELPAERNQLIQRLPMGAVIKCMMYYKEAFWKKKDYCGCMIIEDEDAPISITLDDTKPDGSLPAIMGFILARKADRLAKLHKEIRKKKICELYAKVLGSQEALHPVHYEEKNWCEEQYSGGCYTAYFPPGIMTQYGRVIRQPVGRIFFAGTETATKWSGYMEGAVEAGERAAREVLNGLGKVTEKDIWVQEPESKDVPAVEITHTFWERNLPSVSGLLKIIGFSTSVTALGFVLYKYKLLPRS

Mus musculus [11] = test: Decrease in plasma clearance of D-serine in CD1 mouse assessed as D-serine AUC (0 to 6 hrs) at 30 mg/kg, po (R[…]microg.hr/ml); type: functional
[12] = target: T2, Glutamate NMDA receptor; GRIN1/GRIN2A (Homo sapiens); test: Inhibition of NMDA receptor agonist binding site (unknown origin) at 10 uM relative to control; type: protein-complex assay
[13] = Clearance in CD1 mouse at 30 mg/kg, iv; type: ADME, organism-based; conditions: in vivo; method in brief: as §1
[14] = AUClast in CD1 mouse at 30 mg/kg, iv; type: ADME, organism-based; set-up: dose 30 mg/kg, route intravenous, time 0 - last; conditions: in vivo; method in brief: as §1
[15] = Tmax in CD1 mouse at 30 mg/kg, po; type: ADME, organism-based; conditions: in vivo; method in brief: as §1
Mus musculus [16] = test: Ratio of drug level in brain to plasma in CD1 mouse at 30 mg/kg, po; type: ADME, organism-based
Mus musculus [17] = test: Oral bioavailability in CD1 mouse at 30 mg/kg; type: ADME, organism-based; conditions: in vivo; method in brief: as §1
D-amino-acid oxidase [18] = target: T1, D-amino-acid oxidase; test: Inhibition of recombinant human DAAO expressed in HEK cells in presence of 10 to 100 uM of FAD; type: cell-based; conditions: HEK293
Method in brief: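 Reactions ran in 50 mM Tris pH 8.5 with 2% DMSO final, for 20 min at room temperature. Absorbance rate was read at 411 nm. IC50 was determined with FAD raised from 10 to 100 µM.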

[19] = target: T2, Glutamate NMDA receptor; GRIN1/GRIN2A (Homo sapiens); test: Inhibition of NMDA receptor MK801 binding site (unknown origin) at 10 uM relative to control; type: protein-complex assay
[20] = Terminal half life in CD1 mouse at 30 mg/kg, iv; type: ADME, organism-based; conditions: in vivo, read-out: beta t1/2 (converted); method in brief: as §1
[21] = target: T2, Glutamate NMDA receptor; GRIN1/GRIN2A (Homo sapiens); test: Inhibition of NMDA receptor glycine binding site (unknown origin) at 10 uM relative to control; type: protein-complex assay
[22] = target: T4, Glycine receptor subunit alpha-1 (Homo sapiens) (UniProt P23415); test: Inhibition of strychnine-sensitive glycine receptor (unknown origin) at 10 uM relative to control
T4 sequence (whole entry): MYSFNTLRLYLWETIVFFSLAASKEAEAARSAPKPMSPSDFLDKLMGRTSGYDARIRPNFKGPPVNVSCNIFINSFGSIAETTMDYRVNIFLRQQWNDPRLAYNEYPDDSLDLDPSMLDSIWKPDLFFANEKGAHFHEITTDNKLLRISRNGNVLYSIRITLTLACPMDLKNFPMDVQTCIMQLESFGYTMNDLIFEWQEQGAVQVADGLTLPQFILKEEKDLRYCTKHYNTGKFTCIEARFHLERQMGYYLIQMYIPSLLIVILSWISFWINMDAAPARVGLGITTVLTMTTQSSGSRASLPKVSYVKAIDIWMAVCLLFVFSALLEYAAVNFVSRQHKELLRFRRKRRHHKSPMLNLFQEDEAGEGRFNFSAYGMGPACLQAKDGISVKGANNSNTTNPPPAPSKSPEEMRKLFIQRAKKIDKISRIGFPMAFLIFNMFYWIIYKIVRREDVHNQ

D-amino-acid oxidase [23] = target: T1, D-amino-acid oxidase; test: Competitive inhibition of recombinant human DAAO expressed in HEK cells by double reciprocal plot analysis in presence of D-serine; set-up: species or system HEK293
Method in brief: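 hDAAO was purified from HEK cell lysate by ion-exchange FPLC. […] Activity was read as the rate of absorbance change at 411 nm. The mode of inhibition and Ki came from a double reciprocal plot.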

MAO-B = target: T5, MAO-B (Homo sapiens, UniProt P27338); test: Inhibition of MAO-B (unknown origin) at 10 uM relative to control
T5 sequence (P27338 whole entry): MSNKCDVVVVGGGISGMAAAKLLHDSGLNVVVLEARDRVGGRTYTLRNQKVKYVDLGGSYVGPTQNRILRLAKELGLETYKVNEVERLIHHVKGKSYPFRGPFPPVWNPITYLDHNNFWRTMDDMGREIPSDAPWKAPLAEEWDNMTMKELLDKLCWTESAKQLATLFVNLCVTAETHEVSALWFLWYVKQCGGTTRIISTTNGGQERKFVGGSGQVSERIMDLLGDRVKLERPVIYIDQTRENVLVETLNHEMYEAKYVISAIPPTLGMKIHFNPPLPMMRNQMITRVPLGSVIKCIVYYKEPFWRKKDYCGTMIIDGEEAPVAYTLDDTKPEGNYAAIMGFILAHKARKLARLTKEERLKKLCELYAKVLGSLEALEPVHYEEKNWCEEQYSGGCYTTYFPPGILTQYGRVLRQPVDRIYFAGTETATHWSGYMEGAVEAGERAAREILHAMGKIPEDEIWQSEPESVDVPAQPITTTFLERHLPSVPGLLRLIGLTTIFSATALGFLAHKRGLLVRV

[24] = AUClast in CD1 mouse at 30 mg/kg, po; type: ADME, organism-based; set-up: dose 30 mg/kg, route oral, time 0 - last; conditions: in vivo; method in brief: as §1
[25] = Volume of distribution in CD1 mouse at 10 mg/kg, iv; type: ADME, organism-based; conditions: in vivo; method in brief: as §1
Mus musculus [26] = test: Dose normalized AUClast in CD1 mouse at 10 mg/kg, iv; type: ADME, organism-based; conditions: in vivo; method in brief: as §1
[27] = Terminal half life in CD1 mouse at 10 mg/kg, iv; type: ADME, organism-based; conditions: in vivo, read-out: beta t1/2 (converted); method in brief: as §1

Sequence of Voltage-gated inwardly rectifying potassium channel KCNH2 (Q12809 whole entry): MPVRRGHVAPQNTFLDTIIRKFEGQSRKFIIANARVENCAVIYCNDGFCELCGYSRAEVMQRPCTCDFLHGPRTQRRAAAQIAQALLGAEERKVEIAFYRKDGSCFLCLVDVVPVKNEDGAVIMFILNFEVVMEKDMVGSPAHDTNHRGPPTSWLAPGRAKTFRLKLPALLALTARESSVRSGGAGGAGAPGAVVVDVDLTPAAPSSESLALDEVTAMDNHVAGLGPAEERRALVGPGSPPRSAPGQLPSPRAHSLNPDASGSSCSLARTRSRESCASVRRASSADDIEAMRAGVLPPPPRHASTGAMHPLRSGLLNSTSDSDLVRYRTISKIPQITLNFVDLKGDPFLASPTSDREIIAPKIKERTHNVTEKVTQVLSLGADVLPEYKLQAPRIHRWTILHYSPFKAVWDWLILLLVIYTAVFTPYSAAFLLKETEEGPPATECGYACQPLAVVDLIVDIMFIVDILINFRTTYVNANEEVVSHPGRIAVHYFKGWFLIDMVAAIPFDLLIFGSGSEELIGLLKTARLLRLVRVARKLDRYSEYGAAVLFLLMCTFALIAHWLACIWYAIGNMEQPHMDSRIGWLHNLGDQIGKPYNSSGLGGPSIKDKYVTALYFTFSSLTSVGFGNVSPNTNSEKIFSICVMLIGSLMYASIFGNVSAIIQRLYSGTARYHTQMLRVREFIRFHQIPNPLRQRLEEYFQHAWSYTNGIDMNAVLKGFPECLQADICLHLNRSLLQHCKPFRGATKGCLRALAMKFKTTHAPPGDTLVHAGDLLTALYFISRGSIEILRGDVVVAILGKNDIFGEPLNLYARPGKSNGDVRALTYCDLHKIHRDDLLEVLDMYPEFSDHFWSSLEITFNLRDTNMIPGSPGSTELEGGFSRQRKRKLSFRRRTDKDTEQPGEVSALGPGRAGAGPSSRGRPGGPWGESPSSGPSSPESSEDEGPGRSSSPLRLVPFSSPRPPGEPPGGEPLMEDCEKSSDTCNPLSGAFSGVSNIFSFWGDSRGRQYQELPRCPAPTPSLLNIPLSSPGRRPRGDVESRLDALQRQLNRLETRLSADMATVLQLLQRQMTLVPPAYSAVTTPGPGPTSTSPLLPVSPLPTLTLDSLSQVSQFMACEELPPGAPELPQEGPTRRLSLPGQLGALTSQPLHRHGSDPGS

- Stability [2]: >= 99%
- IC50 (D-amino-acid oxidase [1]): 70 nM
- Stability [3]: >= 99%
SMILES: O=c1[nH]c(=O)n(CCc2ccccc2)nc1O

- Stability [2]: 5%
SMILES: O=c1cc(CSc2ccc(Cl)c(Cl)c2)occ1O

- IC50 (D-amino-acid oxidase [1]): 760 nM
SMILES: O=c1[nH]c(=O)n(CCc2ccccn2)nc1O

- IC50 (D-amino-acid oxidase [1]): 160 nM
SMILES: O=c1[nH]c(=O)n(CCc2cccc(O)c2)nc1O

- Stability [2]: >= 99%
- Stability [3]: 87%
SMILES: O=c1[nH]c(=S)n(CCc2ccccc2)nc1O

- Stability [2]: <= 1%
- IC50 (D-amino-acid oxidase [1]): 80 nM
SMILES: O=c1[nH]c(=O)n(CCc2ccccc2)cc1O

- IC50 (D-amino-acid oxidase [1]): 80 nM
SMILES: Cc1ccccc1CCn1nc(O)c(=O)[nH]c1=O

- Cmax [4]: 6600 ng/mL
- Vd [25]: 0.5 L/kg
- Tmax [15]: 15 min
- Stability [3]: 92%
- AUClast/dose (Mus musculus [26]): 12.7 µg·h/mL
- half-life [27]: 12 min
- AUC(0-t) [24]: 3900 ng·h/mL
SMILES: O=c1[nH]nc(CCc2cc(F)cc(F)c2)cc1O

- IC50 (D-amino-acid oxidase [1]): 70 nM
SMILES: Cc1cccc(CCn2nc(O)c(=O)[nH]c2=O)c1

Continued, compound first:

SMILES: O=c1[nH]c(=O)n(CC(O)c2ccccc2)nc1O (configuration not stated)
- IC50 (D-amino-acid oxidase [1]): 470 nM

SMILES: O=C(Cn1nc(O)c(=O)[nH]c1=O)c1ccccc1
- IC50 (D-amino-acid oxidase [1]): 850 nM

SMILES: O=c1[nH]c(=O)n(Cc2cccc3ccccc23)nc1O
- Cmax [4]: 13800 ng/mL
- Activity (Salmonella typhimurium [5]): Non-toxic
- inhibition [6]: < 5%
- Activity (Salmonella typhimurium [7]): Non-toxic
- inhibition (INH) [8]: Not Active
- Vd [9]: 0.8 L/kg
- Activity (Mus musculus [10]): Not Active
- inhibition at 10 µM (MAO-A): ≤ 5%
- Activity (Mus musculus [11]): 96.9 µg·h/mL
- inhibition [12]: < 5%
- Stability [2]: >= 99%
- clearance [13]: 10.2 mL/min/kg
- AUC(0-t) [14]: 16300 ng·h/mL
- Tmax [15]: 4.8 min
- Stability [3]: >= 99%
- BPR (Mus musculus [16]): 0.01
- F (Mus musculus [17]): 79%
- inhibition (D-amino-acid oxidase [18]): Active
- inhibition [19]: < 5%
- half-life [20]: 54 min
- inhibition [21]: 22%
- inhibition [22]: < 5%
- Ki (D-amino-acid oxidase [23]): 60 nM
- inhibition at 10 µM (MAO-B): ≤ 5%
- AUC(0-t) [24]: 12900 ng·h/mL

SMILES: O=c1[nH]c(=O)n(CCc2ccc(Oc3ccccc3)cc2)nc1O
- IC50 (D-amino-acid oxidase [1]): 80 nM

SMILES: O=c1[nH]c(=O)n(Cc2ccc3ccccc3c2)nc1O
- IC50 (D-amino-acid oxidase [1]): 220 nM

SMILES: O=c1[nH]c(=O)n(CCc2ccc(-c3ccccc3)cc2)nc1O
- IC50 (D-amino-acid oxidase [1]): 50 nM

SMILES: Cn1nc(O)c(=O)[nH]c1=O
- IC50 (D-amino-acid oxidase [1]): 2800 nM

SMILES: O=c1[nH]c(=O)n(CCc2cccc(Oc3ccccc3)c2)nc1O
- IC50 (D-amino-acid oxidase [1]): 240 nM

SMILES: CC(Cn1nc(O)c(=O)[nH]c1=O)c1ccccc1 (configuration not stated)
- IC50 (D-amino-acid oxidase [1]): 3300 nM

— ChEMBL document CHEMBL3612020
